What was measured:
[1] = type: physicochemical; conditions: 35°C, 5-FU 1.25 mg/mL in donor phase; control slope = Km
Summary of the method: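 Dynamic dialysis was run at 35°C across porous cellulose (12.5 kDa cutoff). The donor held 5 mL of lyophilised-then-regenerated nanoparticles, plain drug solution, or drug with 0.25 mg/mL chitosan HCl; the receiver held 100 mL demineralised water under sink conditions. The receiver was sampled at intervals for HPLC (RP-18, 0.05 M KH2PO4/0.1% triethylamine, UV 266 nm). Ff came from the ln[(Cd/Cd0)×100]-vs-time slope; ≥3 repeats.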

[2] = Dynamic dialysis at 4°C: drug–polymer interactions in TSOH, sol state; type: physicochemical; conditions: 5-FU 1.25 mg/mL, printed value is slope ×10^3
Summary of the method: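 Sol-state formulations were tested by dynamic dialysis at 4°C. The donor held 5 mL of formulation; the receiver held 100 mL of 0.08 M HCl with β-glycerophosphate. Receiver drug was measured at intervals. Each day's run order was control, two formulations, then control again on the same membrane, with a fresh membrane daily. Bound fraction was taken as 1−Ff from the log-linear slope.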

slope of straight line ± standard deviation, ln[(Cd/Cd0)×100] vs t [1]: 0.841±0.029 hours | Modulus of straight-line slope (×10^3) ± SD (n=8) [2]: 5.06±0.75 1/minutes
Structure (SMILES): O=c1[nH]cc(F)c(=O)[nH]1 [Control, 5-fluorouracil]

From article PMC5248944 (International Journal of Nanomedicine, 2017)
